Consider one molecule from article PMC4629109 (Acta Pharmaceutica Sinica. B, 2014).

A short description of one data set: Solubility study. It counts as physicochemical. As to conditions: doubly distilled water, 25 °C, thermodynamic from solid. The gist of the method:
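Excess solid was placed in doubly distilled water and shaken at 100 times/min at 25 °C for 24 h. It then stood a further 24 h at 25 °C and was centrifuged. The supernatant was assayed by HPLC on a Polar-RP column at 35 °C, with UV at 230 nm and pH 2.5 phosphate buffer/acetonitrile.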

Data set [1] in a line: n-octanol/water partition coefficient, shake flask method. It counts as physicochemical. The method in brief:
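Shake-flask method: n-octanol and water were mutually presaturated (24 h shaking, 4000 rpm 10 min). The compound was dissolved in water-saturated octanol and mixed with an equal volume of octanol-saturated water. The mixture was shaken at 100 times/min at 25 °C for 24 h and centrifuged at 4000 rpm for 10 min. Both phases were diluted and quantified by HPLC (UV 230 nm), and P was calculated as C(oil)/C(water).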

The test system of the next data set is ARPE-19. Put plainly: Cellular internalization by confocal scanning microscopy. It counts as cell-based. Conditions: ARPE-19, 100 μmol/L, 37 °C. The gist of the method: (§1)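 Cells were seeded on confocal dishes at 5×10³ cells/well and grown 24 h at 37 °C. They were then exposed to 100 μmol/L test compound or fluorescein for 2 h or 6 h, and washed three times with HBSS. Intracellular fluorescence was imaged by laser scanning confocal microscopy, with excitation at 488 nm for fluorescein and 405 nm for the conjugate.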

In another data set the test system is hRMECs. Described as above. It counts as cell-based, human. Conditions: 100 μmol/L, 37 °C. The gist of the method:
as §1

A short description of data set [2]: Transport across ARPE-19 monolayer cells. The format is in vitro ADME. Conditions: human. The gist of the method: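 ARPE-19 cells were seeded at 2.5×10⁵ cells/insert on 12-well 0.4 μm polycarbonate Transwells and used once TEER reached 150 Ω. After two HBSS rinses, 100 μmol/L compound in 37 °C HBSS was added apically. Basolateral samples were taken at 30, 60, 120, 240 and 360 min with replacement and analysed by HPLC. Papp=(ΔQ/Δt)/(A×C0), with A 1.12 cm², n=3. The ratio is Papp test/Papp fluorescein; a competition set used 24 h pre-incubation with 10 mmol/L taurine.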

Data set [3] is described as follows: Transport across hRMECs monolayer cells. The format is in vitro ADME. As to conditions: human. The method in brief:
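hRMEC monolayers were grown on 24-well 0.4 μm polycarbonate Transwells and used at TEER 200 Ω. After rinsing, 100 μmol/L compound in 37 °C HBSS was added apically. Basolateral samples were taken at 30, 60, 120, 240 and 360 min with replacement and analysed by HPLC (UV 230 nm). Papp=(ΔQ/Δt)/(A×C0), with A 0.33 cm², n=3. The ratio is Papp test/Papp fluorescein; a competition set used 24 h pre-incubation with 10 mmol/L taurine in both chambers.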

SMILES strings stand for the structures. Converted amounts (≈) assume the structure as drawn.

With `O=C1OC2(c3ccc(O)cc3Oc3cc(O)ccc32)c2ccccc21` [Fluorescein], the solubility (commonly the dissolved amount per volume that the medium holds) at 24 h in the data set “Solubility study” stood at 6.75 µg/mL (≈ 20.3 µM). Moreover, the logP (usually a log measure of how a compound divides between an organic and an aqueous phase) at 24 h in data set [1] worked out at 1.55. For the same molecule, the “intracellular fluorescence (cellular uptake)” value with ARPE-19 (2 h) and in the data set on hRMECs (2 h) was “strong fluorescence” throughout. Besides, the “intracellular fluorescence (cellular retention)” value with ARPE-19 (6 h) and in the data set on hRMECs (6 h) was “almost no fluorescein was observed” throughout. Further, the Papp (usually the rate of passage across a membrane or cell layer, normalised by area and donor concentration) at 360 min, 100 μmol/L in data set [2] stood at 5.56 ± 0.8 ×10⁻⁶ cm/s; in data set [3] it was 7.23 ± 0.92 ×10⁻⁶ cm/s.
